Active and inactive are the calls of the source. The calls are words filed in the database; no cut-off is given here.
How the values were obtained:
[1] = target: T1, DNA topoisomerase 1 (Homo sapiens) (UniProt P11387); assay: Inhibition of Topo 1 (unknown origin)-mediated relaxation of supercoiled pBR322 plasmid at 25 uM after 30 mins by agarose gel electrophoresis
T1 sequence (whole entry): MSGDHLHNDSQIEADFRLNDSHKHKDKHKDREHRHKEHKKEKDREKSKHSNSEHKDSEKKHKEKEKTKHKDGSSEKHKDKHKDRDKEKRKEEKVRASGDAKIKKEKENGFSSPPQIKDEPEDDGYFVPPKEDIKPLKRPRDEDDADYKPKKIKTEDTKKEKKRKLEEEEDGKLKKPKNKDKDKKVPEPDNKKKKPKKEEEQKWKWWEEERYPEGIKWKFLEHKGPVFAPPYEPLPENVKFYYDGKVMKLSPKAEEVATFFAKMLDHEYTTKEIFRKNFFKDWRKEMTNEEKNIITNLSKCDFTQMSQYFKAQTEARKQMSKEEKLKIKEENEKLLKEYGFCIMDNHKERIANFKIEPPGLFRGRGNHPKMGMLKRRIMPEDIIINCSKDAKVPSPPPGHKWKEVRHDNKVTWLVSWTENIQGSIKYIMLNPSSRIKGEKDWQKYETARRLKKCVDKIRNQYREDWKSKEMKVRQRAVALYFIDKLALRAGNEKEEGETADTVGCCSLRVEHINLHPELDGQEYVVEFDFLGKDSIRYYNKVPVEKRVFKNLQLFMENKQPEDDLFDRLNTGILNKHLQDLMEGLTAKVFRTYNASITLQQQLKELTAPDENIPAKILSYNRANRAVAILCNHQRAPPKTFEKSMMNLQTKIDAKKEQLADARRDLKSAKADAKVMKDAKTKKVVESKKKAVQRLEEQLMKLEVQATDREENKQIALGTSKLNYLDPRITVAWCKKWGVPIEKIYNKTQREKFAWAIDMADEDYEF
Method in brief: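 Topo I with supercoiled pBR322 and compound, 30 min at 37 °C. Stopped with SDS/bromophenol blue/glycerol dye; run on 1% agarose gel in TAE for 1 h and stained with Gel Red.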

[2] = Cytotoxicity against human HL60 cells after 48 hrs by MTT assay; assay type: functional, cell-based; conditions: HL-60, 48 h
Method in brief: (§1)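 Cells seeded 1 × 10^4 per well and incubated overnight, then given compound at 0–50 µM for 48 h. MTT added (20 µL of 5 mg/mL stock) for 4 h at 37 °C; formazan dissolved in DMSO, absorbance read at 570 nm. Triplicates; IC50 from mean OD versus concentration curves.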

[3] = target: DNA topoisomerase 2-alpha (Homo sapiens) (UniProt P11388); assay: Inhibition of human Topo 2-mediated relaxation of supercoiled pBR322 plasmid at 25 to 50 uM after 30 mins by agarose gel electrophoresis
Sequence of DNA topoisomerase 2-alpha (Homo sapiens) (P11388 whole entry, the tested form may be a part): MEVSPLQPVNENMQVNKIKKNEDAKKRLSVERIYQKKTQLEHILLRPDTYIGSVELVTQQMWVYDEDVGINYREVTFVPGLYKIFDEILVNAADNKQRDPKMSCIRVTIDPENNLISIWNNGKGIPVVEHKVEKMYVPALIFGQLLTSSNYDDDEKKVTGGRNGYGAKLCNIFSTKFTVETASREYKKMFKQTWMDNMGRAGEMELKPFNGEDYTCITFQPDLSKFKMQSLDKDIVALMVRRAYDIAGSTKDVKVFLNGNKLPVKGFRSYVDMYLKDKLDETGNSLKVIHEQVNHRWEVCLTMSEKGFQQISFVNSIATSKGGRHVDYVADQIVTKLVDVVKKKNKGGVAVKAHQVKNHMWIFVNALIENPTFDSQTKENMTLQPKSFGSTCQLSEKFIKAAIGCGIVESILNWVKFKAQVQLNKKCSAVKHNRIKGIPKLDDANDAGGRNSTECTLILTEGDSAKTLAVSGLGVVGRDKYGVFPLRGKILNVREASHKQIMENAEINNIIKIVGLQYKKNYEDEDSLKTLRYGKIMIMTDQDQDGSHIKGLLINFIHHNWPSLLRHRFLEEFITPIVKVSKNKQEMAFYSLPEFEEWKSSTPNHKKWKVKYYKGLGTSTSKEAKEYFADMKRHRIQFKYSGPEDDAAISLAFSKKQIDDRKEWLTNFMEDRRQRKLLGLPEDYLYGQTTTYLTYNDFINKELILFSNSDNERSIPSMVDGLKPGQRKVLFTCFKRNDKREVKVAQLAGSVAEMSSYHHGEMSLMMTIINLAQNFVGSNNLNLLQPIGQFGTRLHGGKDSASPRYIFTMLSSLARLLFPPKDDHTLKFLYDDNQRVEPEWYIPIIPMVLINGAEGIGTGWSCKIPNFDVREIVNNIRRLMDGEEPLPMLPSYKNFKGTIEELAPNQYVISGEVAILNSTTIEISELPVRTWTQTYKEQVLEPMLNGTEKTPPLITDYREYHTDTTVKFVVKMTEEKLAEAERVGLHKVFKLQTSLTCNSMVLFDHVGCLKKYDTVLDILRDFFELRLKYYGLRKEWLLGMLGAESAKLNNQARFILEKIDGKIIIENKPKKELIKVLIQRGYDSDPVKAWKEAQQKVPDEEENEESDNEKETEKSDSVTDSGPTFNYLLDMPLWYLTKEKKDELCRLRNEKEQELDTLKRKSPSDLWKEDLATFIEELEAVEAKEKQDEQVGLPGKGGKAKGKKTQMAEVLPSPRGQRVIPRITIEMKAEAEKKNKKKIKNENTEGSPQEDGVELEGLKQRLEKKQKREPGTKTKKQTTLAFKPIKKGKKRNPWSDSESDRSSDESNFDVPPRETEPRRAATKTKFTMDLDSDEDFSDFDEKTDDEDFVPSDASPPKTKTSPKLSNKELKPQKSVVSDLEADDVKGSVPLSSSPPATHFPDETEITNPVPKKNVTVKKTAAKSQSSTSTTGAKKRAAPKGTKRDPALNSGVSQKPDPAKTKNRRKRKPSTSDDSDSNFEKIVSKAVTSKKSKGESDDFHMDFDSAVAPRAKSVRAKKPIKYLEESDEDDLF

A549 = assay: Cytotoxicity against human A549 cells after 48 hrs by MTT assay; assay type: functional, cell-based; conditions: A549, 48 h; method in brief: as §1
K562 = assay: Cytotoxicity against human K562 cells after 48 hrs by MTT assay; assay type: functional, cell-based; conditions: K562, 48 h; method in brief: as §1
HeLa = assay: Cytotoxicity against human HeLa cells after 48 hrs by MTT assay; assay type: functional, cell-based; method in brief: as §1
[4] = target: DNA topoisomerase 2-alpha (Homo sapiens) (UniProt P11388); assay: Inhibition of human Topo 2-mediated relaxation of supercoiled pBR322 plasmid at 25 uM after 30 mins by agarose gel electrophoresis
[5] = target: DNA topoisomerase 2-alpha (Homo sapiens) (UniProt P11388); assay: Inhibition of human Topo 2 ATPase domain expressed in yeast BCY123 strain at 25 uM after 1 hr by nonisotopic malachite green assay
Method in brief: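 Human Topo II ATPase domain overexpressed in yeast BCY123 and purified. Assay buffer: 100 mM Tris-HCl pH 7.4, 20 mM KCl, 6 mM MgCl2. Reaction of 25 µL with compound, started with 1 mM ATP, 1 h at 37 °C. Phosphate detected with malachite green at OD620. No-enzyme background set as 100% inhibition and enzyme-only as 0%.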

| SMILES | Topo I relaxation inhibition (active/not active) [1] | IC50 [2] [µM] | Topo 2 inhibition (active/not active) [3] | IC50 (A549) [µM] | IC50 (K562) [µM] | IC50 (HeLa) [µM] | Topo 2 inhibition (active/not active) [4] | inhibition [5] [%] |
| --- | --- | --- | --- | --- | --- | --- | --- | --- |
| CN(C)CCn1c2cc(=O)c3ccccc3c-2nc2ccccc21 | Active | 0.31 | Active | 22.3 | 24.6 | 9.91 | – | – |
| CCN(CC)CCn1c2cc(=O)c3ccccc3c-2nc2ccccc21 | – | 0.31 | – | 29.2 | 25.6 | 25.4 | – | – |
| O=c1cc2n(CCN3CCCCC3)c3ccccc3nc-2c2ccccc12 | inactive | 0.93 | Active | 37.3 | 25.2 | 32 | – | – |
| CN(C)CCCn1c2cc(=O)c3ccccc3c-2nc2cccnc21 | inactive | 0.62 | – | 20.4 | 36.8 | 4.52 | inactive | – |
| O=c1cc2n(CCCN3CCOCC3)c3ccccc3nc-2c2ccccc12 | – | 1.28 | – | 45.4 | 25.2 | > 50 | – | – |
| O=c1cc2n(CCN3CCOCC3)c3ccccc3nc-2c2ccccc12 | – | 6.91 | – | > 50 | > 40 | > 50 | – | – |
| O=c1cc2n(CCCN3CCCCC3)c3ncccc3nc-2c2ccccc12 | inactive | 0.63 | – | 19.9 | 38.4 | 20.4 | inactive | – |
| CCN(CC)CCCn1c2cc(=O)c3ccccc3c-2nc2ccccc21 | – | 1.5 | – | 37.4 | 24.8 | 44.5 | – | – |
| CN1CCN(CCn2c3cc(=O)c4ccccc4c-3nc3ccccc32)CC1 | Active | 0.38 | – | 25.3 | 21.6 | 28.9 | – | – |
| COc1ccc2c(c1)nc1c3ccccc3c(=O)cc-1n2CCCN(C)C | inactive | 0.96 | – | 25.9 | 20.2 | 24.9 | – | – |
| COc1cc([C@@H]2c3cc4c(cc3[C@@H](O[C@@H]3O[C@@H]5CO[C@@H](C)O[C@H]5[C@H](O)[C@H]3O)[C@H]3COC(=O)[C@H]23)OCO4)cc(OC)c1O [ETOPOSIDE] | – | 0.06 | – | 8.91 | 1.64 | 0.54 | – | – |
| COc1ccc2c3nc4ccccc4n(CCCN(C)C)c-3cc(=O)c2c1 | inactive | 0.15 | – | 24.6 | 6.12 | 28.4 | – | – |
| O=c1cc2n(CCCN3CCCCC3)c3ccccc3nc-2c2ccccc12 | inactive | 0.52 | Active | 33 | 10.3 | 27.4 | – | – |
| COc1ccc2c3nc4ccccc4n(CCN(C)C)c-3cc(=O)c2c1 | – | 2.85 | – | 38.5 | 18.4 | 18.9 | – | – |
| COc1ccc2c3nc4cc(Cl)ccc4n(CCCN(C)C)c-3cc(=O)c2c1 | – | 6.43 | – | 31.5 | 22.8 | 43 | – | – |
| COc1ccc2c(c1)nc1c3ccc(OC)cc3c(=O)cc-1n2CCCN(C)C | inactive | 0.65 | – | 34.5 | 22 | 6.52 | – | – |
| O=C1C=CC(=O)c2ccccc21 | – | – | – | – | – | – | – | 56 |
| CCN(CC)CCCn1c2cc(=O)c3cc(OC)ccc3c-2nc2ccccc21 | inactive | 0.23 | – | 22.9 | 22 | 25.9 | – | – |
| CN(C)CCCn1c2cc(=O)c3ccccc3c-2nc2ccccc21 | Active | 0.21 | Active | 13.5 | 5.93 | 8.41 | – | – |
| CN(C)CCCn1c2cc(=O)c3ccccc3c-2nc2cc(Cl)ccc21 | – | 1.08 | – | 38.4 | 20.4 | 29.6 | – | – |
| O=c1cc2n(CCCN3CCCC3)c3ccccc3nc-2c2ccccc12 | – | 0.22 | – | 35.7 | 25.2 | 30.3 | – | – |
| CCCn1c2cc(=O)c3ccccc3c-2nc2ccccc21 | – | 32.1 | inactive | > 50 | > 40 | > 50 | – | – |
| CCN(CC)CCCCn1c2cc(=O)c3ccccc3c-2nc2ccccc21 | – | 0.22 | – | 18.9 | 26 | 29.4 | – | – |
| COc1ccc2nc3c4ccccc4c(=O)cc-3n(CCCN(C)C)c2c1 | Active | 0.18 | – | 30.5 | 5.53 | 5.51 | – | – |
| COc1ccc2c(=O)cc3n(CCCN(C)C)c4ccccc4nc-3c2c1 | Active | 0.22 | – | 33 | 7.13 | 29.9 | Active | – |
| CN1CCN(CCCn2c3cc(=O)c4ccccc4c-3nc3ccccc32)CC1 | – | 1.22 | – | 23.6 | 24 | 26.7 | – | – |

Source: ChEMBL document CHEMBL3407378, “Design, synthesis and biological evaluation of novel 7-alkylamino substituted benzo[a]phenazin derivatives as dual topoisomerase I/II inhibitors” (Eur J Med Chem, 2015)
